Source: ChEMBL document CHEMBL1629690, “Development of hexadecyloxypropyl tenofovir (CMX157) for treatment of infection caused by wild-type and nucleoside/nucleotide-resistant HIV” (Antimicrob Agents Chemother, 2010)

These molecules were tested on Human immunodeficiency virus 1 (assay: Antiviral activity against HIV1 isolate 204 harboring reverse transcriptase M41L/L210W/T215Y/M184V mutant gene by phenosense assay relative to wild type). Details: not given.
Format: functional
Procedure, shortened: (§1)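 PhenoSense HIV recombinant virus assay: patient-derived HIV-1 with major NRTI resistance mutations tested against increasing drug concentrations to give inhibition curves. EC50 is the concentration giving 50% inhibition. Fold change is the test recombinant EC50 divided by the EC50 of a drug-sensitive wild-type reference virus. Panel of 30 NRTI-resistant isolates plus two wild-type viruses.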

Row | Compound | fold change (FC)
1 | Nc1nc(NC2CC2)c2ncn([C@H]3C=C[C@@H](CO)C3)c2n1 [ABACAVIR] | 5

The molecules below were run on Human immunodeficiency virus 1 (assay: Antiviral activity against HIV1 isolate 180 harboring reverse transcriptase K65R mutant gene obtained as site-directed mutant of NL4-3 by phenosense assay relative to wild type). Details: not given.
Format: functional
Procedure, shortened: (§2)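 Recombinant-virus PhenoSense HIV assay run on a panel of 30 NRTI-resistant HIV-1 mutants and two wild-type viruses. Each virus is tested across increasing drug concentrations to give an inhibition curve and EC50. Fold change is the test recombinant EC50 divided by the EC50 of the drug-sensitive wild-type reference virus.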

Row | Compound | fold change (FC)
2 | Nc1nc(NC2CC2)c2ncn([C@H]3C=C[C@@H](CO)C3)c2n1 [ABACAVIR] | 2.6

What follows are molecules tested on Human immunodeficiency virus 1 (assay: Antiviral activity against HIV1 isolate 200 harboring reverse transcriptase M41L/L210W/T215Y mutant gene by phenosense assay). Details: Human immunodeficiency virus 1, isolate 200.
Format: functional, organism-based
Procedure, shortened: as §2

Row | Compound | EC50 [µM]
3 | Nc1nc(NC2CC2)c2ncn([C@H]3C=C[C@@H](CO)C3)c2n1 [ABACAVIR] | 5

What follows are molecules tested on Human immunodeficiency virus 1 (assay: Antiviral activity against HIV1 isolate 162 harboring reverse transcriptase A62V/V75I/F77L/Y115F/F116Y/Q151M/M184V mutant gene by phenosense assay). Details: Human immunodeficiency virus 1, isolate 162.
Format: functional, organism-based
Procedure, shortened: as §2

Row | Compound | EC50 [µM]
4 | Nc1nc(NC2CC2)c2ncn([C@H]3C=C[C@@H](CO)C3)c2n1 [ABACAVIR] | > 52

The molecules below were run on Human immunodeficiency virus 1 (assay: Antiviral activity against HIV1 isolate 217 harboring reverse transcriptase D67N/K70E/M184V mutant gene by phenosense assay relative to wild type). Details: not given.
Format: functional
Procedure, shortened: as §1

Row | Compound | fold change (FC)
5 | Nc1nc(NC2CC2)c2ncn([C@H]3C=C[C@@H](CO)C3)c2n1 [ABACAVIR] | 2.9

Each molecule was assayed on Human immunodeficiency virus 1 (assay: Antiviral activity against HIV1 isolate 217 harboring reverse transcriptase D67N/K70E/M184V mutant gene by phenosense assay). Details: Human immunodeficiency virus 1, isolate 217.
Format: functional, organism-based
Procedure, shortened: as §1

Row | Compound | EC50 [µM]
6 | Nc1nc(NC2CC2)c2ncn([C@H]3C=C[C@@H](CO)C3)c2n1 [ABACAVIR] | 5.1

What follows are molecules tested on Human immunodeficiency virus 1 (assay: Antiviral activity against HIV1 isolate 201 harboring reverse transcriptase M41L/L210W/T215Y mutant gene by phenosense assay relative to wild type). Details: not given.
Format: functional
Procedure, shortened: as §1

Row | Compound | fold change (FC)
7 | Nc1nc(NC2CC2)c2ncn([C@H]3C=C[C@@H](CO)C3)c2n1 [ABACAVIR] | 2.4

What follows are molecules tested on Human immunodeficiency virus 1 (assay: Antiviral activity against HIV1 isolate 212 harboring reverse transcriptase L210W/T215Y mutant gene by phenosense assay). Details: Human immunodeficiency virus 1, isolate 212.
Format: functional, organism-based
Procedure, shortened: as §1

Row | Compound | EC50 [µM]
8 | Nc1nc(NC2CC2)c2ncn([C@H]3C=C[C@@H](CO)C3)c2n1 [ABACAVIR] | 3.6

The molecules below were run on Human immunodeficiency virus 1 (assay: Antiviral activity against HIV1 isolate 157 harboring reverse transcriptase L74V/M184V mutant gene by phenosense assay). Details: Human immunodeficiency virus 1, isolate 157.
Format: functional, organism-based
Procedure, shortened: as §2

Row | Compound | EC50 [µM]
9 | Nc1nc(NC2CC2)c2ncn([C@H]3C=C[C@@H](CO)C3)c2n1 [ABACAVIR] | 9.2

Each molecule was assayed on Human immunodeficiency virus 1 (assay: Antiviral activity against HIV1 isolate 220 harboring reverse transcriptase K70E/M184V mutant gene by phenosense assay relative to wild type). Details: not given.
Format: functional
Procedure, shortened: as §1

Row | Compound | fold change (FC)
10 | Nc1nc(NC2CC2)c2ncn([C@H]3C=C[C@@H](CO)C3)c2n1 [ABACAVIR] | 5.9

These molecules were tested on Human immunodeficiency virus 1 (assay: Antiviral activity against HIV1 isolate 211 harboring reverse transcriptase D67N/K70R/T215F/K219E/M184V mutant gene by phenosense assay). Details: Human immunodeficiency virus 1, isolate 211.
Format: functional, organism-based
Procedure, shortened: as §1

Row | Compound | EC50 [µM]
11 | Nc1nc(NC2CC2)c2ncn([C@H]3C=C[C@@H](CO)C3)c2n1 [ABACAVIR] | 7.7

These molecules were tested on Human immunodeficiency virus 1 (assay: Antiviral activity against HIV1 isolate 180 harboring reverse transcriptase K65R mutant gene obtained as site-directed mutant of NL4-3 by phenosense assay). Details: Human immunodeficiency virus 1, isolate 180.
Format: functional, organism-based
Procedure, shortened: as §2

Row | Compound | EC50 [µM]
12 | Nc1nc(NC2CC2)c2ncn([C@H]3C=C[C@@H](CO)C3)c2n1 [ABACAVIR] | 4.6

The molecules below were run on Human immunodeficiency virus 1 (assay: Antiviral activity against HIV1 isolate 063 harboring reverse transcriptase M41L/D67N/K70R/M184V/L210W/T215Y/K219E mutant gene by phenosense assay relative to wild type). Details: not given.
Format: functional
Procedure, shortened: as §2

Row | Compound | fold change (FC)
13 | Nc1nc(NC2CC2)c2ncn([C@H]3C=C[C@@H](CO)C3)c2n1 [ABACAVIR] | 7.9

These molecules were tested on Human immunodeficiency virus 1 (assay: Antiviral activity against HIV1 isolate 071 harboring reverse transcriptase 65R/S68N/184V mutant gene by phenosense assay). Details: Human immunodeficiency virus 1, isolate 071.
Format: functional, organism-based
Procedure, shortened: as §2

Row | Compound | EC50 [µM]
14 | Nc1nc(NC2CC2)c2ncn([C@H]3C=C[C@@H](CO)C3)c2n1 [ABACAVIR] | 12

What follows are molecules tested on Human immunodeficiency virus 1 (assay: Antiviral activity against HIV1 isolate 057 expressing wild type reverse transcriptase gene by phenosense assay). Details: Human immunodeficiency virus 1, isolate 057.
Format: functional, organism-based
Procedure, shortened: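 In the PhenoSense recombinant virus assay, virus was tested against increasing drug concentrations. EC50 came from the inhibition curve and was compared with a drug-sensitive reference virus.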

Row | Compound | EC50 [µM]
15 | Nc1nc(NC2CC2)c2ncn([C@H]3C=C[C@@H](CO)C3)c2n1 [ABACAVIR] | 1.7

These molecules were tested on Human immunodeficiency virus 1 (assay: Antiviral activity against HIV1 isolate 060 harboring reverse transcriptase M41L/D67N/K70R/L210W/T215Y/K219E mutant gene by phenosense assay). Details: Human immunodeficiency virus 1, isolate 060.
Format: functional, organism-based
Procedure, shortened: as §2

Row | Compound | EC50 [µM]
16 | Nc1nc(NC2CC2)c2ncn([C@H]3C=C[C@@H](CO)C3)c2n1 [ABACAVIR] | 11

What follows are molecules tested on Human immunodeficiency virus 1 (assay: Antiviral activity against HIV1 isolate 066 harboring reverse transcriptase 184V mutant gene by phenosense assay relative to wild type). Details: not given.
Format: functional
Procedure, shortened: as §2

Row | Compound | fold change (FC)
17 | Nc1nc(NC2CC2)c2ncn([C@H]3C=C[C@@H](CO)C3)c2n1 [ABACAVIR] | 2.7
